Source: BindingDB's records for doi:10.1021/jm010408m (University of Missouri-Columbia, 2002)

Each molecule was assayed against Melanocyte-stimulating hormone receptor (Mus musculus, UniProt Q01727) (assay: In vitro binding affinity for the melanoma receptor was determined in the murine melanoma B16/F1 cell line).
How it was run: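 Competitive displacement on B16/F1 cells seeded at 0.2 million/well and attached overnight. They were rinsed twice with PBS/0.2% BSA and lysed in 1.0 M NaOH. Cell-bound radioactivity was counted and IC50 fitted.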

Melanocyte-stimulating hormone receptor, sequence (Q01727 whole entry): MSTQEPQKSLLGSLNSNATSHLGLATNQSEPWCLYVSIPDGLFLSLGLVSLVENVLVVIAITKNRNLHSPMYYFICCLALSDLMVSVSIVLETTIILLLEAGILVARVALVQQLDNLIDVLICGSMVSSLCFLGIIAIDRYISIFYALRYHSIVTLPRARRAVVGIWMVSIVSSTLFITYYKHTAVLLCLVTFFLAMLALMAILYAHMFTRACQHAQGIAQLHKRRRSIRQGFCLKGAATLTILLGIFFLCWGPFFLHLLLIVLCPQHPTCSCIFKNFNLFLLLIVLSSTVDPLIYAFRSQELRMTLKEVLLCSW

| SMILES | IC50 [nM] |
| --- | --- |
| CC(C)C(NC(=O)C1CCCN1C(=O)C(CCCNC(=N)N)NC(=O)C1NC(=O)C(Cc2c[nH]c3ccccc23)NC(=O)C(CCCNC(=N)N)NC(=O)[C@H](Cc2ccccc2)NC(=O)C(Cc2cnc[nH]2)NC(=O)C(CCC(=O)O)NC(=O)C2[S][ReH]3([OH])([S]1)[S]C(NC(=O)CN1CCN(CC(=O)O)CCN(CC(=O)O)CCN(CC(=O)O)CC1)C(=O)[N]23)C(N)=O (stereo partly drawn) [DOTA-ReCCEHdFRWCRPV-NH2] | 2.1 |
| CC(=O)NC(CCCCNC(=O)CN1CCN(CC(=O)O)CCN(CC(=O)O)CCN(CC(=O)O)CC1)C(=O)NC1[S][ReH]23([OH])[S]C(C(=O)NC(CCCCNC(=O)OCc4ccccc4)C(=O)N4CCCC4C(=O)NC(C(N)=O)C(C)C)NC(=O)C(Cc4c[nH]c5ccccc45)NC(=O)C(CCCNC(=N)N)NC(=O)[C@H](Cc4ccccc4)NC(=O)C(Cc4cnc[nH]4)NC(=O)C(CCC(=O)O)NC(=O)C([S]2)[N]3C1=O (stereo partly drawn) [Ac-Lys(DOTA)-ReCCEHdFRWCKPV-NH2] | 3.3 |
| CC(C)C(NC(=O)C1CCCN1C(=O)C(CCCCN)NC(=O)C1NC(=O)C(Cc2c[nH]c3ccccc23)NC(=O)C(CCCNC(=N)N)NC(=O)[C@H](Cc2ccccc2)NC(=O)C(Cc2cnc[nH]2)NC(=O)C(CCC(=O)O)NC(=O)C2[S][ReH]3([OH])([S]1)[S]C(NC(=O)CN1CCN(CC(=O)O)CCN(CC(=O)O)CCN(CC(=O)O)CC1)C(=O)[N]23)C(N)=O (stereo partly drawn) [DOTA-ReCCEHdFRWCKPV-NH2] | 1.2 |
